An excerpt weighted towards active compounds, which were near 2.2% of everything screened.
MEX-5 binding = C. elegans MEX-5 TCR-2 RNA binding activity. Q9XUB2. 300,000 compounds, 0.38% hits. activity score (negative = inhibition of binding), % at 10 µM. MEX-5/FITC-TCR2 RNA binding, fluorescence polarization; stronger effect = lower value;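 active = inhibition past about -25% in most replicates, and total fluorescence under double the plate's negative control median, limit read from the data; inconclusive = replicates evenly split on the limit, or fluorescence at least double controls; inactive = too little inhibition in most replicates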;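 note: 0% = DMSO and -100% = 5 µM competing unlabeled TCR2 RNA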
EBV gp42 inh = inhibitors of Epstein-Barr virus glycoprotein 42; Q1HVG2; Fluorescence polarization binding assay, mP read-out; inhibition, % (tested at 21.74 µM); 220,000 compounds, 0.42% hits; in the data active = inhibition above about 50%
Target sequence (Q1HVG2 whole entry, looked up): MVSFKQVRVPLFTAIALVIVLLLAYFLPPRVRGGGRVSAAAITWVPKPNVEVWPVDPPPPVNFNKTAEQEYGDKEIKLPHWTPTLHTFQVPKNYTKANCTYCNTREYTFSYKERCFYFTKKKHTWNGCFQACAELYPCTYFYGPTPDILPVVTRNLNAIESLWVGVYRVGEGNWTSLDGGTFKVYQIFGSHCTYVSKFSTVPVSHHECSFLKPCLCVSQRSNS
IMP-1 inh-1 = inhibitors of Pseudomonas aeruginosa IMP-1 metallo-beta-lactamase; AID 1556; inhibition, % at 5.6 µM; 290,000 compounds, 0.45% hits; purified IMP-1, nitrocefin hydrolysis, epi-absorbance fluorescence;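 active = inhibition above the mean plus 3 SD of all compounds in the same screening run, cut at about 4.5% in these data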;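 note: 0% = IMP-1 with DMSO and 100% = DMSO wells lacking enzyme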
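System: purified IMP-1; amount: IMP-1 0.2 nM before substrate addition; compound: single dose, 5.6 µM; times: 25 °C, 15 min preincubation, 25 min reaction; signal: Epi-absorbance via hydrolysed-nitrocefin quenching of white-plate fluorescence, 480/530 nm, EDTA stop; benchmarks: DMSO with and without IMP-1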
GLD-1 TGE inh = GLD-1-TGE RNA interaction inhibition (C. elegans). Q17339. AID 2280. purified GLD-1 + fluorescein TGE RNA, fluorescence polarization. inhibition, % at 5.96 µM. 320,000 compounds, 0.44% hits;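 active = percent inhibition above a per-plate cutoff, the plate mean of test compounds plus 3 SD, cut at about 30% in these data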;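 note: 0% = DMSO wells with GLD-1 and probe and 100% = wells lacking GLD-1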
Target sequence (Q17339 whole entry, looked up): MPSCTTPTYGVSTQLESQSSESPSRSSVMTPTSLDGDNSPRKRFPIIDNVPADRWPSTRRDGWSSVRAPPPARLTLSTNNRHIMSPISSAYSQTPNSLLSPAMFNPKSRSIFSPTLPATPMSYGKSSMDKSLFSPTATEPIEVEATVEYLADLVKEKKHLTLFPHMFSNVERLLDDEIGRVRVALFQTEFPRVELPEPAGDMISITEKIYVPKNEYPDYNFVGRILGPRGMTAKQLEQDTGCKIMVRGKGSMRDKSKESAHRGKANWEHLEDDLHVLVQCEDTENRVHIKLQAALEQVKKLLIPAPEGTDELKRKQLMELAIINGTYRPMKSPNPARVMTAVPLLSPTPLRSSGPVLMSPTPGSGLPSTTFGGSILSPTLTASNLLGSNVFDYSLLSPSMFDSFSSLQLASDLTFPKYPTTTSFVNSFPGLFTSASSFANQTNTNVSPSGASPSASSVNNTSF
VIM-2 inhibitor = inhibitors of Pseudomonas aeruginosa VIM-2 metallo-beta-lactamase | purified VIM-2, nitrocefin hydrolysis, epi-absorbance fluorescence | inhibition, % at 5.6 µM | 290,000 compounds, 0.89% hits | AID 1527;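 active = inhibition above the mean of all tested compounds plus 3 SD, cutoff set per screening run, cut at about 7.5% in these data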;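 note: red hydrolysis product quenches plate fluorescence so inhibitors raise well fluorescence; 0% = enzyme with DMSO and 100% = DMSO without enzyme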
Bcl-xL primary = inhibitors of human Bcl-xL; GST-Bcl-xL / FITC-Bim BH3 peptide fluorescence polarization; Q07817; inhibition, % at 10.9 µM; 320,000 compounds, 0.7% hits;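 active = inhibition above the mean of all tested compounds plus 3 SD, cutoff set per campaign, cut at about 30% in these data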;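 note: 0% = DMSO wells and 100% = unlabeled Bim-BH3 peptide competitor; inhibitors lower millipolarization by displacing the labeled peptide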
IMP-1 inh-2 = blocks IMP-1 metallo-beta-lactamase in VIM-2 selectivity screen. shares compounds with VIM-2 inhibitor. purified IMP-1, nitrocefin hydrolysis, epi-absorbance fluorescence. inhibition, % at 5.6 µM. 1,300 tested, under 10 active; call rule not given here;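 note: 0% = enzyme with vehicle and 100% = vehicle without enzyme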
VIM-2 FRET inh = VIM-2 FRET inhibition, artifact counter-screen | shares compounds with VIM-2 inhibitor | purified VIM-2, CCF2 FRET substrate hydrolysis | inhibition, % at 5.6 µM | 1,300 compounds, 23% hits | AID 1857;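 active = inhibition above the mean of all tested compounds plus 3 SD, cut at about 19% in these data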;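 note: 0% = VIM-2 plus DMSO and 100% = no enzyme wells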
TEM-1 counter-1 = blocks E. coli TEM-1 beta-lactamase in VIM-2 selectivity screen; shares compounds with VIM-2 inhibitor; Purified TEM-1, nitrocefin hydrolysis, epi-absorbance fluorescence; inhibition, % at 5.6 µM; 1,300 compounds, 3% hits;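 active = inhibition above that campaign's mean inhibition plus 3 SD, cut at about 0.46% in these data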;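 note: 0% = TEM-1 with DMSO and 100% = TEM-1 with 100 µM potassium clavulanate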
VIM-2 inh conf = confirmation of P. aeruginosa VIM-2 metallo-beta-lactamase inhibitors; 1,300 compounds, 96% hits; shares compounds with VIM-2 inhibitor; purified VIM-2, nitrocefin hydrolysis, epi-absorbance; AID 2187; inhibition, % at 5.6 µM;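 active = inhibition of the VIM-2 beta-lactamase enzyme above about 11% from the earlier first-round screen, limit read from the data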;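 note: 0% = VIM-2 with DMSO and 100% = buffer wells without enzyme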
VIM-2 confirm = VIM-2 inhibition, confirmation assay; purified VIM-2 enzyme, nitrocefin absorbance; shares compounds with IMP-1 inh-1; inhibition, % at 5.6 µM; 200 compounds, 73% hits; in the data active = inhibition above about 8%;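 note: 0% = enzyme with vehicle and 100% = no enzyme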
TEM-1 counter-2 = blocks E. coli TEM-1 beta-lactamase, VIM-2 IMP-1 counter-screen; shares compounds with IMP-1 inh-1; nitrocefin absorbance inhibition; inhibition, % at 5.6 µM; 200 compounds, 50% hits; AID 2184; in the data active = inhibition above about 0.66%
IMP-1 confirm = confirmation of P. aeruginosa IMP-1 metallo-beta-lactamase inhibitors. shares compounds with IMP-1 inh-1. purified IMP-1 enzyme, absorbance substrate hydrolysis. inhibition, % at 5.6 µM. 200 compounds, 60% hits. AID 2189; in the data active = inhibition above about 4.9%;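 note: 0% = enzyme with vehicle and 100% = vehicle without enzyme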
GLD1 RNA confirm = GLD-1 TGE RNA interaction inhibition, confirmation; 550 compounds, 10% hits; AID 2459; GLD-1/FL-TGE RNA fluorescence polarization, biochemical; shares compounds with GLD-1 TGE inh; inhibition, % at 5.96 µM;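 active = average inhibition across triplicates above the hit cutoff set in the primary screen, cut at about 32% in these data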;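 note: 0% = GLD-1 with RNA probe and DMSO and 100% = wells lacking GLD-1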
The depositor's hits bear a star; ? = inconclusive; . = no result given.

SMILES | MEX-5 binding | EBV gp42 inh | IMP-1 inh-1 | GLD-1 TGE inh | VIM-2 inhibitor | Bcl-xL primary | others
O=P(O)(O)Oc1ccccc1P(=O)(c1ccccc1)c1ccccc1 | -0.8 | . | -2.9 | -0.1 | 16.8* | 4.9 | IMP-1 inh-2=-2.6;VIM-2 FRET inh=23.1*;TEM-1 counter-1=-3.8;VIM-2 inh conf=20.6*
O=c1[nH]c(=O)n(Cc2ccc(F)cc2)c(O)c1C=Nc1ccc(Cl)cc1 | 1.6 | -10.5 | -1.3 | -3.9 | -1.0 | -5.4
Cc1cc(OCC(=O)NCc2cccnc2)c2c3c(c(=O)oc2c1)CCCC3 | 0.0 | . | -2.6 | 0.3 | 32.6* | 5.5 | IMP-1 inh-2=-3.4;VIM-2 FRET inh=-1.6;TEM-1 counter-1=-9.2;VIM-2 inh conf=39.7*
C[C@]12CCC3C(CC[C@@H]4C[C@H](O)CC[C@]34C)C1CCC2=O (stereo partly specified) | . | . | . | 3.5 | . | .
CCOC(=O)c1[nH]c2ccc(OC)cc2c1C(SCC(=O)O)c1ccc(C(F)(F)F)cc1 (stereo unspecified) | 0.5 | . | 3.0 | -3.1 | -5.1 | 7.6
COC(=O)C1=C(c2ccc(C(C)=O)cc2)C[C@@H]2CC[C@H]1N2C(=O)N1CCC(C)CC1 | . | . | . | 6.8 | . | 0.2
Cc1cc(=O)oc2c(C)c(OCC(=O)N3CCN(Cc4ccccc4)CC3)ccc12 | 1.8 | . | -3.9 | 3.5 | 44.7* | 7.8 | IMP-1 inh-2=-2.8;VIM-2 FRET inh=-1.0;TEM-1 counter-1=-8.3;VIM-2 inh conf=60.3*
CN1C[C@H](CO)C=C2c3cccc4[nH]cc(c34)C[C@H]21 | ? | 57.5* | -1.4 | 63.6* | -0.9 | 70.0* | GLD1 RNA confirm=16.6
Cc1c(C)c2ccc(OCC(=O)N3CCN(Cc4ccccc4)CC3)cc2oc1=O | . | . | . | 2.4 | . | .
CN(C)c1cc[n+](CC(O)C[n+]2ccc(N(C)C)cc2)cc1 | -0.2 | . | . | -3.1 | . | -1.3
CN1CCC(N(C)c2nc(-c3ccccc3)nc3ccccc23)CC1 | 1.0 | 0.0 | -5.8 | 7.7 | 21.4* | 4.0 | IMP-1 inh-2=-1.4;VIM-2 FRET inh=-2.6;TEM-1 counter-1=-3.9;VIM-2 inh conf=32.9*
COc1cc2c(C(=O)N3CCN(C)CC3)c(C)n(C)c2cc1Br | -10.0 | 0.1 | 2.3 | 37.6* | 2.8 | 39.8* | GLD1 RNA confirm=5.2
CCCCc1cc(=O)oc2cc(OCC(=O)N3C[C@H]4C[C@@H](C3)c3cccc(=O)n3C4)c(Cl)cc12 | -1.0 | . | -5.5 | 0.9 | 0.5 | -0.1
COC(=O)[C@@]1(C#N)[C@@H]2C=CC(C(C)=O)=CN2[C@@H](C(N)=O)[C@@H]1c1ccc(F)cc1 | -56.7* | 119.2* | -2.2 | 43.9* | -3.5 | 72.2* | GLD1 RNA confirm=97.3*
CN1Cc2c(c(C#N)c(N)n(C)c2=S)CC1(C)C | -48.0* | 52.4* | -1.1 | 46.1* | -0.3 | 94.3* | GLD1 RNA confirm=26.9
O=C(O)c1ccc(-n2c(O)c(/C=C3\C=Nc4ccccc43)c(=O)[nH]c2=O)cc1 | 0.5 | . | -1.1 | -16.6 | -2.3 | 0.1
COC1=CC2C3Cc4ccc(OC)c(O)c4C2(CCN3C)CC1=O (stereo unspecified) | . | . | . | 5.5 | . | 3.5
CSc1nnc(OC(=O)N(C)C)n1-c1ccc(Cl)cc1 | 1.2 | -11.2 | -0.1 | 5.8 | -1.8 | 3.3
Nc1cc2nc3ccccc3nc2cc1N | ? | 179.0* | -2.9 | 36.0* | -1.9 | 95.6* | GLD1 RNA confirm=60.6*
N#CCC(=O)NN1Cc2ccccc2C1=N | 1.2 | -15.3 | 0.4 | -0.1 | -2.3 | 75.1*
CCOC(=O)C1CCCN(c2ccc([N+](=O)[O-])c3nonc23)C1 (stereo unspecified) | ? | 127.1* | 26.8* | . | 25.7* | . | VIM-2 confirm=28.2*;TEM-1 counter-2=34.0*;IMP-1 confirm=22.7*
CCC(=O)N1CC(=O)Nc2ccc(F)cc2C1c1ccc(F)cc1 (stereo unspecified) | -0.8 | . | -2.5 | -0.3 | -0.1 | -0.6
Cc1cc(C=C(C#N)C#N)ccc1N1CCCC1 | -6.4 | -54.2 | -1.3 | -111.2 | -2.1 | -25.0
